Measurements from the EternaBench riboswitch data.

Test system: MS2 coat protein
Experiment: apparent Kd, MS2 coat protein; higher = weaker binding; RNA-MaP array; FMN 200 µM where present
How it was run: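 SNAP-549-labelled MS2 coat protein, doubled from 0.7 or 1.5 nM to 3 µM, was titrated over designs transcribed by stalled E. coli RNA polymerase on Illumina sequencing-chip clusters. Titrations were run without and then with constant ligand in 100 mM Tris-HCl pH 7.5, 80 mM KCl, 4 mM MgCl2, BSA, DTT, yeast tRNA and Tween-20. The apparent Kd is the median of filtered per-cluster fits to green signal normalised to red-channel RNA signal and control-cluster median Fmax.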

[1] = designed as: ON switch for flavin mononucleotide, no ligand
[2] = ligand present: flavin mononucleotide, designed as: ON switch for flavin mononucleotide
[3] = designed as: OFF switch for flavin mononucleotide, no ligand
[4] = ligand present: flavin mononucleotide, designed as: OFF switch for flavin mononucleotide

Row | Sequence | apparent Kd [1] [nM] | apparent Kd [2] [nM] | apparent Kd [3] [nM] | apparent Kd [4] [nM]
1 | UAUUGCGCCGUAAAAUAACACAUGAGGAUCACCCAUGUGACACAGGAUAUGACCAGAUCAGAAAGUCAGAAGGGUGAAAACGGC | 99.6 | 21.6 |  | 
2 | GUGGGAAUCACAGGAUAUACAUGCGCCGCUUCGUUCUACAUGAGGAUCACCCAUGUGUGGUCCGUGUAGAAGGGUGUUUGUUAC | 31 | 10.8 |  | 
3 | GGGUGGCGUACAGGAUAUGUGGUACAUGAGGAUCACCCAUGUGCAUAUGAUGUUCGUGUGUCAUCAUAGAAGGGUACGUCGCUA | 91.2 | 59.2 |  | 
4 | GUAUGAGCGAUAGGAUAUACUGAGAUUGAAUGGGUAGAAGGAUCACUUGUGAGGAAGACAUGAGGAUCACCCAUGUCACGGGCC | 92.8 | 119 |  | 
5 | GGAUUACAUGAGGAUCACCCAUGUGAGGAUAUCGAUGUCCUGGGUGGAGUGCGGGACUCGAGAAGGCACUUGGA |  |  | 60.5 | 229
6 | GUCACUAGAGGAUAUACAAUGGUAUAUGAUCCUAGAGACAUACAUGAGGAUCACCCAUGUAGAAGGCUAGUAUU |  |  | 64.6 | 43.5
7 | AGAUGACAAAGUCAUCUCGCGCAGACAUGAGGAUCACCCAUGUAGGAUAUAUUACUCAAAGAGUAAUAGAAGGACAUGUGUCUU |  |  | 33.5 | 91.7
8 | AUGUUAUUGGAAGGAUAUAGUUUACUAUUCUAACAUGAGGAUCACCCAUGUAACCUUAUGUGUAUCUAGAAGGUCCAUAACUUA |  |  | 54.6 | 62.3
9 | GGUACCAACACAGGAUAUGCUAUCCUUUGGGUAGCAGAAGGGUGAAACAUGAGGAUCACCCAUGUGGUGCCAGGGCGUGAGCCC | 1460 | 96.2 |  | 
10 | GAGACGUCAGGAUAUCUGAUGUCUAACUUCGGUUAGACAUCAGAGAAGGGACAUGAGGAUCACCCAUGUCUCAA |  |  | 16.9 | 12.1
11 | GACGUGUGAGGAUAUGCCGUGCCGGUCCGGAAGGUUCGGGUGCAGAAGGCACAUGAGGAUCACCCAUGUGUAAG |  |  | 23.4 | 32.5
12 | GUCCGGCGUGUAGGAUAUGGAUCCGAUUAGGAUCCAGAAGGACAUGAGGAUCACCCAUGUACAUGUAAACAGUCAUCACCGGAG |  |  | 9.11 | 58.9
13 | UUAUUUAGUGUGAGGAUAUGCUGGUCCUUGGAUCAGCAGAAGGCACAUGAGGAUCACCCAUGUAAUAUAUUAAU |  |  | 91 | 305
14 | ACCGUGCAAGGAUAUCGUUACCUCGACAUGAGGAUCACCCAUGUGGCCAUAUAGCGAUUGCGAGAAGGUGCGGGUA |  |  | 127 | 112
15 | UUUUUGUCAGGAUAUGACUAGAUGCACGUUAGUGCAUCUACUUAGAAGGGACAUGAGGAUCACCCAUGUAUUCC |  |  | 29.8 | 24.3
16 | ACCGAACAUGAGGAUCACCCAUGUGAGGAUAUAGACGUGAAUUAAACACGUAACAAAACUAGAAGGCACUGGGC |  |  | 30.8 | 14.9
17 | GGCCCGGGAGGAUAUACAUGAGGAUCACCCAUGUGCUUGAGCUUGAUCGAGUUCGAGUGUAGAAGGCCCGGGCC |  |  | 14 | 21.8
18 | GCACGGUUGCUAGGAUAUCCUUGCGAUUAGCAAGGAGAAGGAGCACAUGAGGAUCACCCAUGUACCUCAAUAAUCCAUCCGUGC |  |  | 14.8 | 14.2
19 | UGGUCAUGAUCAGGAUAUUAACAUGGGCUACAUUAAGAAGGGAUAGUGAGAUGCGAACUGAACGACAUGAGGAUCACCCAUGUA | 51.9 | 35.8 |  | 
20 | GGAUCGAGUGUGAGGAUAUGCUGGUCCUUGGAUCAGCAGAAGGCACAUGAGGAUCACCCAUGUGAAAACGGUCC |  |  | 26.6 | 189
